Reference: ChEMBL document CHEMBL5329223, “Newly synthesized 6-substituted piperazine/phenyl-9-cyclopentyl containing purine nucleobase analogs act as potent anticancer agents and induce apoptosis via inhibiting Src in hepatocellular carcinoma cells” (RSC Med Chem, 2023)
Active and inactive are the calls of the source. The rule behind the calls is not given here.

Legend:
Huh-7 [1] = test: Cytotoxicity against human Huh-7 cells assessed as cell growth inhibition incubated for 72 hrs by SRB assay; type: functional, cell-based; conditions: Huh-7, 72 h
Outline: (§1)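 Cells seeded at 1000–3000 per well, treated after 24 h with 2.5–40 μM (40, 20, 10, 5, 2.5 μM) for 72 h, in duplicate or triplicate; DMSO negative control. Fixed with 10% TCA 1 h at 4 °C, stained with 0.4% SRB in 1% acetic acid, dye solubilized in 10 mM TBS, A515 read; OD normalized to DMSO control, IC50 from growth-inhibition curves.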

HCT-116 = test: Cytotoxicity against human HCT-116 cells assessed as cell growth inhibition incubated for 72 hrs by SRB assay; type: functional, cell-based; conditions: HCT-116, 72 h; outline: as §1
MCF7 = test: Cytotoxicity against human MCF7 cells assessed as cell growth inhibition incubated for 72 hrs by SRB assay; type: functional, cell-based; conditions: MCF7, 72 h; outline: as §1
HepG2 = test: Cytotoxicity against human HepG2 cells assessed as cell growth inhibition incubated for 72 hrs by SRB assay; type: functional, cell-based; conditions: HepG2, 72 h; outline: as §1
Hep 3B2 = test: Cytotoxicity against human Hep3B cells assessed as cell growth inhibition incubated for 72 hrs by SRB assay; type: functional, cell-based; outline: as §1
PLC = test: Cytotoxicity against human PLC cells assessed as cell growth inhibition incubated for 72 hrs by SRB assay; type: functional, cell-based; outline: as §1
Mahlavu [2] = test: Cytotoxicity against human Mahlavu cells assessed as cell growth inhibition incubated for 72 hrs by SRB assay; type: functional, cell-based; outline: as §1
[3] = Cytotoxicity against human FOCUS cells assessed as cell growth inhibition incubated for 72 hrs by SRB assay; type: functional, cell-based; outline: as §1
SNU-475 = test: Cytotoxicity against human SNU-475 cells assessed as cell growth inhibition incubated for 72 hrs by SRB assay; type: functional, cell-based; conditions: SNU-475, 72 h; outline: as §1
SNU-182 = test: Cytotoxicity against human SNU-182 cells assessed as cell growth inhibition incubated for 72 hrs by SRB assay; type: functional, cell-based; conditions: SNU-182, 72 h; outline: as §1
SNU-387 = test: Cytotoxicity against human SNU-387 cells assessed as cell growth inhibition incubated for 72 hrs by SRB assay; type: functional, cell-based; conditions: SNU-387, 72 h; outline: as §1
SNU-398 = test: Cytotoxicity against human SNU-398 cells assessed as cell growth inhibition incubated for 72 hrs by SRB assay; type: functional, cell-based; conditions: SNU-398, 72 h; outline: as §1
SNU-423 = test: Cytotoxicity against human SNU-423 cells assessed as cell growth inhibition incubated for 72 hrs by SRB assay; type: functional, cell-based; conditions: SNU-423, 72 h; outline: as §1
SNU-449 = test: Cytotoxicity against human SNU-449 cells assessed as cell growth inhibition incubated for 72 hrs by SRB assay; type: functional, cell-based; conditions: SNU-449, 72 h; outline: as §1
Huh-7 [4] = test: Cytotoxicity against human Huh-7 cells assessed as cell growth inhibition at 0.625 to 5 uM measured upto 72 hrs by RT-CES analysis; type: functional, cell-based; conditions: dose 0.625-5 µM
Outline: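 Huh7 cells, 2000 per well, treated 24 h after seeding alongside DMSO control; cell index from impedance recorded every 30 min; plots for each concentration normalized to DMSO-treated cells.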

Huh-7 [5] = test: Induction of morphological changes in human Huh-7 cells assessed as horseshoe-like condensed nuclei at 5 uM incubated for 72 hrs by Hoechst 33258 dye based microscopy; type: functional, cell-based
Outline: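 Huh7 cells on coverslips (50 000 per well) given 5 μM or DMSO 24 h after seeding for 72 h; permeabilized with ice-cold methanol 10 min, Hoechst 33258 stain 5 min in the dark, imaged by fluorescence microscopy with 40× objective.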

Huh-7 [6] = test: Induction of cell cycle arrest in human Huh-7 cells assessed as increase in accumulation of cells at subG1 phase at 5 uM incubated for 72 hrs by PI staining based flow cytometry; type: functional
Outline: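 Huh7 and Mahlavu cells serum-starved 24 h to synchronize, then given 5 μM or DMSO in fresh growth medium for 72 h. Trypsinized, fixed in ice-cold 70% ethanol at least 3 h at −20 °C, PI-stained with a cell cycle kit, analyzed by flow cytometry for SubG1.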

Huh-7 [7] = test: Induction of apoptosis in human Huh-7 cells assessed as increase in PARP-1 cleavage at 5 uM incubated for 72 hrs by Western blot analysis; type: functional, cell-based
Outline: (§2)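 Huh7 cells (300 000 per dish) treated 24 h after seeding with 5 μM or DMSO for 72 h. Immunoblot for PARP-1, phospho-Src Tyr416, Src, Rb, phospho-Rb Ser807/811, Cdk2; calnexin and actin as loading controls.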

Huh-7 [8] = test: Upregulation of intracellular ATP level in human Huh-7 cells at 5 uM incubated for 72 hrs by Kinase Glo assay; type: functional, cell-based
Outline: (§3)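 Huh7 and Mahlavu cells grown 24 h, then treated with 5 μM for 72 h. Lysates protein-normalized by Bradford; ATP read by Kinase-Glo Plus luminescence per kit protocol. Staurosporine positive control, DMSO negative control.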

Mahlavu [9] = test: Upregulation of intracellular ATP level in human Mahlavu cells at 5 uM incubated for 72 hrs by Kinase Glo assay; type: functional, cell-based; outline: as §3
[10] = molecular target: T1, Discoidin domain-containing receptor 2 (Homo sapiens) (UniProt Q16832); test: Inhibition of human DDR2 at 10 uM by Kinomescan profiling analysis relative to control
T1 sequence (whole entry): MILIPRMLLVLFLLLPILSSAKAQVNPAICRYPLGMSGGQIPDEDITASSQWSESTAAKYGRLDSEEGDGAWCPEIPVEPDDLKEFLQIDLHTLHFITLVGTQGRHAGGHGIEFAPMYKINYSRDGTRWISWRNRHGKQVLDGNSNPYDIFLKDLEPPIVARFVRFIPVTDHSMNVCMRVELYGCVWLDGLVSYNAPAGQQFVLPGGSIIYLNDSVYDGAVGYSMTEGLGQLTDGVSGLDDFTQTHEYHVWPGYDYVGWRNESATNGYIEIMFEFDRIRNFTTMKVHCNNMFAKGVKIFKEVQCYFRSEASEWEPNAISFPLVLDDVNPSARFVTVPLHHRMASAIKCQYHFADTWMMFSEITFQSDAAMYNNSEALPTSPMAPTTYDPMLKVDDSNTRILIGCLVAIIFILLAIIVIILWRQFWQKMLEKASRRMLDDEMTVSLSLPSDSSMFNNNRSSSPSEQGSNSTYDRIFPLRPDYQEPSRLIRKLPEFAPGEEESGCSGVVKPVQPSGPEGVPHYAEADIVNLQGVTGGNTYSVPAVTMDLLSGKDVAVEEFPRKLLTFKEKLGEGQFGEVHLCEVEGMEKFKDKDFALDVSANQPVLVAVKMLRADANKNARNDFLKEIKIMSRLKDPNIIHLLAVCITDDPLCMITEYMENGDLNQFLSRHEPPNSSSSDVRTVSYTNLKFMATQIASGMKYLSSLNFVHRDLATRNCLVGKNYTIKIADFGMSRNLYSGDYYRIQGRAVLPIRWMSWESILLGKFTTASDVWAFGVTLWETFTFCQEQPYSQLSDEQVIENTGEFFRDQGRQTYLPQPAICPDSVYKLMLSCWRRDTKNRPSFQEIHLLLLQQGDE
Outline: (§4)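 Compounds in DMSO screened by KINOMEScan against a panel of human kinases for direct interaction, at 5000 nM or 10 000 nM depending on compound; scores calculated relative to DMSO negative control.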

[11] = molecular target: Proto-oncogene tyrosine-protein kinase Src (Homo sapiens) (UniProt P12931); test: Inhibition of Src activation in human Huh-7 cells assessed as decrease in phosphorylated Src level at 5 uM incubated for 72 hrs by Western blot analysis; type: cell-based; outline: as §2
[12] = molecular target: Proto-oncogene tyrosine-protein kinase Src (Homo sapiens) (UniProt P12931); test: Inhibition of Src activation in human Huh-7 cells assessed as decrease in phosphorylated Rb level at 5 uM incubated for 72 hrs by Western blot analysis; type: cell-based; outline: as §2
[13] = molecular target: Proto-oncogene tyrosine-protein kinase Src (Homo sapiens) (UniProt P12931); test: Inhibition of Src activation in human Huh-7 cells assessed as decrease in cyclin E level at 5 uM incubated for 72 hrs by Western blot analysis; type: cell-based; outline: as §2
[14] = molecular target: Proto-oncogene tyrosine-protein kinase Src (Homo sapiens) (UniProt P12931); test: Inhibition of Src activation in human Huh-7 cells assessed as decrease in Cdk2 level at 5 uM incubated for 72 hrs by Western blot analysis; type: cell-based; outline: as §2
[15] = molecular target: ALK tyrosine kinase receptor (Homo sapiens) (UniProt Q9UM73); test: Inhibition of human ALK at 5 uM by Kinomescan profiling analysis relative to control; outline: as §4
[16] = molecular target: Tyrosine-protein kinase BTK (Homo sapiens) (UniProt Q06187); test: Inhibition of human BTK at 5 uM by Kinomescan profiling analysis relative to control; outline: as §4
Tyrosine-protein kinase BTK (Homo sapiens), sequence (Q06187 whole entry): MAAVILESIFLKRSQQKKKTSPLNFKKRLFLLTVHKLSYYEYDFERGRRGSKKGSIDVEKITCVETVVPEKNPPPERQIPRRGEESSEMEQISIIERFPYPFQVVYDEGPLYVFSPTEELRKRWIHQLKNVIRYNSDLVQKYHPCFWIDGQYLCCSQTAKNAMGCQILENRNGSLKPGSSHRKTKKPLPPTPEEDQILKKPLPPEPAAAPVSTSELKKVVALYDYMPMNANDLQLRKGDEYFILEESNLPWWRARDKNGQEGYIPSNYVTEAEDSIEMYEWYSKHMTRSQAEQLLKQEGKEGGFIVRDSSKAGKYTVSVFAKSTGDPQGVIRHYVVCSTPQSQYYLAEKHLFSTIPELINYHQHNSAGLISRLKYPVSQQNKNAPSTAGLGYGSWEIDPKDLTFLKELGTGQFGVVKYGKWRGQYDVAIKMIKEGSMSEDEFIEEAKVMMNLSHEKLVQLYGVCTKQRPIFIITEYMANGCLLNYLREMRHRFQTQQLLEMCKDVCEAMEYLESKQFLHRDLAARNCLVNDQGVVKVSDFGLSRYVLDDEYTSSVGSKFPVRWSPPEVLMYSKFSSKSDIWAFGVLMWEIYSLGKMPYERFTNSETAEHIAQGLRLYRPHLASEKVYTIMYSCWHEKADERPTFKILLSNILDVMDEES

Proto-oncogene tyrosine-protein kinase Src (Homo sapiens), sequence (P12931 2-536 limits assumed): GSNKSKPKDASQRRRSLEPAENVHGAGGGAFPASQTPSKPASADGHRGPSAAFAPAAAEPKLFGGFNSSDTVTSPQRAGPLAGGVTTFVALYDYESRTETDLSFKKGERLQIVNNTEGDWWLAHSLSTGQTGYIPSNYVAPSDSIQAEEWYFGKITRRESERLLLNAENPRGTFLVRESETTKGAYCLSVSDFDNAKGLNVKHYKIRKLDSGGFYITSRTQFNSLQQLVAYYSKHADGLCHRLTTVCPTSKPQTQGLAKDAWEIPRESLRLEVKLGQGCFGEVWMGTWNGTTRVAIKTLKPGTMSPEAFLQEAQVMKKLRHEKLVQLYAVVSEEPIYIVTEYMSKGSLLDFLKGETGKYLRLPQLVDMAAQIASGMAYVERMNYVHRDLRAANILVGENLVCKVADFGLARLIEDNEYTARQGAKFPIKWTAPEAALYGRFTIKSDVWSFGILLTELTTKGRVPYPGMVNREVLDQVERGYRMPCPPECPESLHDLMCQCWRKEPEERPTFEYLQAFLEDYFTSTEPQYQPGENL
ALK tyrosine kinase receptor (Homo sapiens), sequence (Q9UM73 19-1620 limits assumed): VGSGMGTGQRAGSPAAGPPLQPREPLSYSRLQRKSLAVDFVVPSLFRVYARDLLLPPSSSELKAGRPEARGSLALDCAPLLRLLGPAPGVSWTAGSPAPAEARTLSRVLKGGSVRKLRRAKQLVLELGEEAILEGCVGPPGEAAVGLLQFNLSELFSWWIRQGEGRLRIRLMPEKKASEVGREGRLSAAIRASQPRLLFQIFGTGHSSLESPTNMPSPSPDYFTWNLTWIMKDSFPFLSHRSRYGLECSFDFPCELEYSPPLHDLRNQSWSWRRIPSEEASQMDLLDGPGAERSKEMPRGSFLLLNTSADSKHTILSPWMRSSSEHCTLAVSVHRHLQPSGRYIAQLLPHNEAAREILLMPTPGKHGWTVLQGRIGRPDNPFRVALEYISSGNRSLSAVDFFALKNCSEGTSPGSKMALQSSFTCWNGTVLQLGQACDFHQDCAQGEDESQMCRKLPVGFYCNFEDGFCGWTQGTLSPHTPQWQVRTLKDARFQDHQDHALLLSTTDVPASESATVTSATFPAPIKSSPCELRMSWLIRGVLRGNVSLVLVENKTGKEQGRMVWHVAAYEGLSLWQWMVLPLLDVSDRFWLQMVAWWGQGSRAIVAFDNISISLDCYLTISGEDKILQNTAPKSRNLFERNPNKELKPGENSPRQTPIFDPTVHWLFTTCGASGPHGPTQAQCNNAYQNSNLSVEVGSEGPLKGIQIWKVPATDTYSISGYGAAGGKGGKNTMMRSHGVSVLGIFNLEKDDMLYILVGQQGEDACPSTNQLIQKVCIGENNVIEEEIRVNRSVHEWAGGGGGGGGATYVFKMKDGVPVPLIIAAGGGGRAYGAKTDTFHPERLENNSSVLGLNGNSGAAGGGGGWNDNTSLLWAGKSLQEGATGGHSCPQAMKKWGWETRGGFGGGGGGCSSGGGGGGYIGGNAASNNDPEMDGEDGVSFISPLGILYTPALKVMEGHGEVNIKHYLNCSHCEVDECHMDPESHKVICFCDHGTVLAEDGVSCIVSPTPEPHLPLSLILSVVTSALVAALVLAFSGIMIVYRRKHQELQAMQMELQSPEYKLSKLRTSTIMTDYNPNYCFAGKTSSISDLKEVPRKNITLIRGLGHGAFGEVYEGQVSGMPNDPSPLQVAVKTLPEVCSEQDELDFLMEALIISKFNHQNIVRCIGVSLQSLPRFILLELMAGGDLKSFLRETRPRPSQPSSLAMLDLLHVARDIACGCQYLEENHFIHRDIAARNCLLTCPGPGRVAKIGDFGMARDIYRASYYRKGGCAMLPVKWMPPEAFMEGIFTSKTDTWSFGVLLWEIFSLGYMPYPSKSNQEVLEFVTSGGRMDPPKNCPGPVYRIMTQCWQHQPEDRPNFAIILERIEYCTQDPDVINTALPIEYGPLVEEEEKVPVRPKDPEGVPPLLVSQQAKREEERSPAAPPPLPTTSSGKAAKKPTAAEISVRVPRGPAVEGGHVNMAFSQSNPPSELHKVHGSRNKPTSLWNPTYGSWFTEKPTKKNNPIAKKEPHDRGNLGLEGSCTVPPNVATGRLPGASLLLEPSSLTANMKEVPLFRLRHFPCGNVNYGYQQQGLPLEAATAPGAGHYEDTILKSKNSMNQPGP

| Compound | IC50 (Huh-7 [1]) | IC50 (HCT-116) | IC50 (MCF7) | IC50 (HepG2) | IC50 (Hep 3B2) | IC50 (PLC) | IC50 (Mahlavu [2]) | IC50 [3] | IC50 (SNU-475) | IC50 (SNU-182) | IC50 (SNU-387) | IC50 (SNU-398) | IC50 (SNU-423) | IC50 (SNU-449) | growth inhibition (GI) (Huh-7 [4]) | Activity (Huh-7 [5]) | Activity (Huh-7 [6]) | Activity (Huh-7 [7]) | Activity (Huh-7 [8]) | Activity (Mahlavu [9]) | further results |
| --- | --- | --- | --- | --- | --- | --- | --- | --- | --- | --- | --- | --- | --- | --- | --- | --- | --- | --- | --- | --- | --- |
| c1ccc(Oc2ccc(-c3ncnc4c3ncn4C3CCCC3)cc2)cc1 | 700 nM | 800 nM | 2800 nM | 2 nM | 100 nM | 6.5 µM | 100 nM | 500 nM | 2.5 µM | 65 µM | 20 µM | 200 nM | 9.9 µM | < 100 nM | Active | Active | Active | Active | inactive | inactive | inhibition [10]: 6% |
| COc1ccc(N2CCN(c3ncnc4c3ncn4C3CCCC3)CC2)cc1 | 1300 nM | 5000 nM | 1000 nM | 300 nM | 300 nM | 9.3 µM | 600 nM | 2600 nM | 13 µM | 13 µM | 38 µM | 300 nM | 15 µM | 2000 nM | Active | Active | Active | Active | inactive | inactive |  |
| Fc1ccc(N2CCN(c3ncnc4c3ncn4C3CCCC3)CC2)cc1 | 1500 nM | 1600 nM | 9100 nM | 500 nM | 4300 nM | 6 µM | 7000 nM | 1500 nM | 7 µM | 41 µM | 26 µM | 1000 nM | 16 µM | 3300 nM | Active | Active | Active | Active | inactive | inactive |  |
| c1ccc(N2CCN(c3ncnc4c3ncn4C3CCCC3)CC2)cc1 | 1000 nM | 2100 nM | 100 nM | 2400 nM | < 100 nM | 4 µM | 200 nM | 600 nM | 5.8 µM | 6 µM | 13 µM | 1200 nM | 11 µM | 2000 nM | Active | Active | Active | Active | Active | Active | inhibition [11]: Active; inhibition [12]: Active; inhibition [13]: Active; inhibition [14]: Active; inhibition [15]: 13%; inhibition [16]: 1.9% |
| Clc1ccc(N2CCN(c3ncnc4c3ncn4C3CCCC3)CC2)cc1 | 100 nM | 600 nM | 4100 nM | 10 nM | 400 nM | 19.3 µM | 4000 nM | 2000 nM | 12.3 µM | 12.2 µM | 2 µM | 1800 nM | 4 µM | 6900 nM | Active | Active | Active |  | inactive | inactive | inhibition [11]: Active |
